# Source: PubChem BioAssay AID463185 (Molecular Libraries Program, Specialized Chemistry Center, …, 2010)
# Activity calls are given as the source filed them.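 Rule for the calls: active = IC50 at or below 10 µM; inactive = the rest.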
# Test system: HeLa UbG76V-GFP reporter degradation, GFP imaging
# Test: blockers of UbG76V-GFP proteasomal turnover – imaging, human cells, dose response (AID 463185)
# Method in brief: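 schedule = MG132 1 h, then compound chase imaged 70–170 min | assay system = UbG76V-GFP reporter HeLa cells | technique = cell imaging of GFP fluorescence, mean of about 500 cells | buffer or medium = 2.5% FBS medium plus cycloheximide 50 µg/mL | also added = MG132 4 µM pretreatment for reporter buildup before chase | control set = DMSO wells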
row,SMILES,IC50
1,Cc1cccc(CNc2nc(NCc3ccccc3)c3ccccc3n2)c1,4.1 µM
2,c1ccc(CNc2nc(NCc3ccccc3)c3ccccc3n2)cc1,2.3 µM
3,CCc1nc2ccccc2n1CC(=O)OC/C(O)=C(/C#N)c1nc2ccccc2[nH]1,7.2 µM
4,Fc1cccc(CNc2nc(NCc3ccccc3)c3ccccc3n2)c1,1.1 µM
5,Cc1cc(OCC(=O)OC/C(O)=C(/C#N)c2nc3ccccc3[nH]2)ccc1Cl,16 µM (inactive)
6,FC(F)(F)c1ccc(CNc2nc(NCc3ccccc3)c3ccccc3n2)cc1,2.5 µM
7,COc1ccccc1Nc1nc(N)nc(CCl)n1,21 µM (inactive)
8,Clc1cccc(CNc2nc(NCc3ccccc3)c3ccccc3n2)c1,3.7 µM
9,Brc1ccccc1CNc1nc(NCc2ccccc2)c2ccccc2n1,6.7 µM
10,CN(c1ccccc1)c1nc(N)nc(CCl)n1,31 µM (inactive)
11,Nc1nc(CCl)nc(Nc2ccc(Oc3ccccc3)cc2)n1,3.7 µM
12,COc1cc([N+](=O)[O-])ccc1Nc1nc(N)nc(CCl)n1,22 µM (inactive)
13,COc1ccccc1CNc1nc(NCc2ccccc2)c2ccccc2n1,4.8 µM
14,N#C/C(=C(\O)COC(=O)COc1ccc(Cl)cc1)c1nc2ccccc2[nH]1,2.6 µM
15,Cc1ccc(CNc2nc(NCc3ccccc3)c3ccccc3n2)cc1,2.4 µM
16,CCc1ccc(Nc2nc(N)nc(CCl)n2)cc1,18 µM (inactive)
17,Cc1ccccc1CNc1nc(NCc2ccccc2)c2ccccc2n1,10 µM
18,Brc1ccc(CNc2nc(NCc3ccccc3)c3ccccc3n2)cc1,6.7 µM
19,FC(F)(F)c1cc(CNc2nc(NCc3ccccc3)c3ccccc3n2)ccc1Cl,4.6 µM
20,Nc1nc(CCl)nc(Nc2ccc(Cl)cc2)n1,8 µM
21,COc1cccc(CNc2nc(NCc3ccccc3)c3ccccc3n2)c1,1.7 µM
22,CC(C)c1ccc(Nc2nc(N)nc(CCl)n2)cc1,14 µM (inactive)
23,N#C/C(=C(\O)COC(=O)CCC(=O)c1ccc2c(c1)OCCO2)c1nc2ccccc2[nH]1,6.3 µM
24,Brc1cccc(CNc2nc(NCc3ccccc3)c3ccccc3n2)c1,1.3 µM
25,Nc1nc(CCl)nc(N2CCc3ccccc32)n1,10.4 µM (inactive)
26,COc1cccc(Nc2nc(N)nc(CCl)n2)c1,23 µM (inactive)
27,Clc1ccc(CNc2nc(NCc3ccccc3)c3ccccc3n2)cc1Cl,4.6 µM

# More lines, now with the values ahead:
row,IC50,SMILES
1,6.5 µM,N#C/C(=C(\O)COC(=O)CNc1ccc(C(F)(F)F)cc1[N+](=O)[O-])c1nc2ccccc2[nH]1
2,6.1 µM,CCCOc1ccc(C(=O)CCC(=O)OC/C(O)=C(/C#N)c2nc3ccccc3[nH]2)cc1
3,4.1 µM,Clc1ccccc1CNc1nc(NCc2ccccc2)c2ccccc2n1
4,27 µM (inactive),Cc1cccc(Nc2nc(N)nc(CCl)n2)c1C
5,5.9 µM,N#C/C(=C(\O)COC(=O)COc1cccc(Br)c1)c1nc2ccccc2[nH]1
6,5.9 µM,Cc1c(Cl)cccc1Nc1nc(N)nc(CCl)n1
7,13 µM (inactive),Cc1cc(C)cc(OCC(=O)OC/C(O)=C(/C#N)c2nc3ccccc3[nH]2)c1
8,3.3 µM,Clc1ccc(CNc2nc(NCc3ccccc3)c3ccccc3n2)cc1
9,2.8 µM,Fc1ccc(CNc2nc(NCc3ccccc3)c3ccccc3n2)cc1
10,15 µM (inactive),Cc1cccc(C)c1OCC(=O)OC/C(O)=C(/C#N)c1nc2ccccc2[nH]1
11,14 µM (inactive),Nc1nc(CCl)nc(Nc2cccc3ccccc23)n1
12,10 µM,N#C/C(=C(\O)COC(=O)C1COc2ccccc2O1)c1nc2ccccc2[nH]1 (stereo not drawn)
13,3.4 µM,Fc1ccccc1CNc1nc(NCc2ccccc2)c2ccccc2n1
14,17 µM (inactive),Nc1nc(CCl)nc(N2CCCc3ccccc32)n1
15,10 µM,Nc1nc(CCl)nc(N(c2ccccc2)c2ccccc2)n1
16,3.3 µM,COc1ccc(CNc2nc(NCc3ccccc3)c3ccccc3n2)cc1
17,31 µM (inactive),Nc1nc(CCl)nc(Nc2ccc(F)cc2)n1
18,5.7 µM,Nc1nc(CCl)nc(Nc2ccc(Cl)c(Cl)c2)n1
19,3.4 µM,N#C/C(=C(\O)COC(=O)c1ccccc1Cc1ccccc1)c1nc2ccccc2[nH]1
20,26 µM (inactive),Cc1ccc(Nc2nc(N)nc(CCl)n2)cc1
21,13 µM (inactive),Nc1nc(Nc2cccc(Cl)c2)nc(C(Cl)Cl)n1
